PubChem BioAssay AID588582 (Sanford-Burnham Center for Chemical Genomics, 2011)
The source made the active and inactive calls.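 How the source made its calls: active means mean EC50 at or below 20 µM; inactive means the rest.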

What follows are compounds tested against CHO-XBP1 luciferase reporter, IRE1-XBP1 arm activation (assay: IRE1-XBP1 reporter activation in CHO-XBP1 cells, SAR follow-up, counter-screen for UPR apoptotic arm activator project, cell-based, luciferase luminescence, set 2 (AID 588582)).
How it was run: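 Material – CHO-XBP1 luciferase reporter cells · Control set – high 10 µg/mL tunicamycin, low DMSO only · Incubation – cells plated 16–18 h before dosing, compound exposure 6 h at 37 °C · Measured by – Steady-Glo luminescence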

Row | EC50 | SMILES
1 | > 80 µM (inactive) | O=C(Nc1nc2ccc(F)c(F)c2s1)c1ccccn1
2 | > 80 µM (inactive) | O=C(Nc1nc2ccc(Cl)cc2s1)c1ccccn1
3 | > 80 µM (inactive) | CC1(C)CCN(S(=O)(=O)c2ccc(NC(=O)c3ccc(C(F)(F)F)o3)cc2)CC1
4 | > 80 µM (inactive) | O=C(Nc1nc2c(F)c(F)ccc2s1)c1ccccn1
5 | > 80 µM (inactive) | O=C(Nc1ccc(S(=O)(=O)N2CCC(F)CC2)cc1)c1ccc([N+](=O)[O-])o1
6 | > 80 µM (inactive) | O=C(Nc1nc2cc(F)ccc2s1)c1ccccn1
7 | > 80 µM (inactive) | O=C(Nc1ccc(S(=O)(=O)N2CCC3(CCCCC3)CC2)cc1)c1ccc([N+](=O)[O-])o1
8 | > 80 µM (inactive) | O=C(Nc1nc2c(F)ccc(F)c2s1)c1ccccn1
9 | > 80 µM (inactive) | CC(C)(C)C1CCN(S(=O)(=O)c2ccc(NC(=O)c3ccc([N+](=O)[O-])o3)cc2)CC1

The remaining lines, values behind:

Row | SMILES | EC50
10 | O=C(Nc1nc2cc(F)cc(F)c2s1)c1ccccn1 | > 80 µM (inactive)
11 | O=C(Nc1nc2ccc(C(F)(F)F)cc2s1)c1ccccn1 | > 80 µM (inactive)
12 | O=C(Nc1nc2cc(F)c(F)cc2s1)c1ccccn1 | > 80 µM (inactive)
13 | CC1CN(S(=O)(=O)c2ccc(NC(=O)c3ccc([N+](=O)[O-])o3)cc2)CC(C)O1 (stereo not drawn) | > 80 µM (inactive)
14 | O=C(Nc1ccc(S(=O)(=O)N2CCC(Cl)CC2)cc1)c1ccc([N+](=O)[O-])o1 | > 80 µM (inactive)
15 | Cn1c([N+](=O)[O-])cnc1C(=O)Nc1ccc(S(=O)(=O)N2CCC(C)(C)CC2)cc1 | > 80 µM (inactive)
16 | O=C(Nc1nc2cccc(F)c2s1)c1ccccn1 | > 80 µM (inactive)
17 | CC1(C)CCN(S(=O)(=O)c2ccc(NC(=O)c3cccc([N+](=O)[O-])c3)cc2)CC1 | > 80 µM (inactive)
18 | O=C(Nc1ccc(S(=O)(=O)C2CCOCC2)cc1)c1ccc([N+](=O)[O-])o1 | > 80 µM (inactive)
